# Source: PubChem BioAssay
# M1 antag: human M1 muscarinic receptor antagonists, primary screen, CHO-K1 cells, Fluo-8 calcium fluorescence, 1536-well. CHO-K1 hM1, ACh EC80 antagonist. inhibition, % at 3 µM. hit rate 1.3% among 360,000;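 active = percent inhibition above its own plate's cutoff, namely the mean of that plate's compound wells plus 3 SD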;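 also: peak over basal fluorescence ratio during 140 s after agonist addition; 0% = ACh EC80 plus DMSO and 100% = DMSO alone without agonist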
# Target sequence (P11229 whole entry, looked up): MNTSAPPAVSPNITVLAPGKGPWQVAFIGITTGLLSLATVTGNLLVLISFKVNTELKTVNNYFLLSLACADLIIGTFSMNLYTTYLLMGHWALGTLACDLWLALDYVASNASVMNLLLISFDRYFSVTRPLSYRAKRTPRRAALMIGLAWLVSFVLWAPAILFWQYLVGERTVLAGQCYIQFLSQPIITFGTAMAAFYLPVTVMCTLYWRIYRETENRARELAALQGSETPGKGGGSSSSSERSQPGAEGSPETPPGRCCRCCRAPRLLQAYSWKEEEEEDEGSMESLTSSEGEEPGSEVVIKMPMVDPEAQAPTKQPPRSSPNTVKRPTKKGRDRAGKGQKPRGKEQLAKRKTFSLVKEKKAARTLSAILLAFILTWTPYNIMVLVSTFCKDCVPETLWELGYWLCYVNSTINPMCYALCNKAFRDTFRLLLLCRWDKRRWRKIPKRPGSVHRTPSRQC
# CHRM5 agonist: human M5 muscarinic receptor agonists, primary screen, CHO-K1 cells, Fluo-8 calcium fluorescence | Muscarinic acetylcholine receptor M5 (Homo sapiens), P08912 | CHO-K1 hM5 cells; 0% DMSO wells, 100% maximal acetylcholine response | activation, % at 3 µM | hit rate 0.19% among 360,000;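 active = activation above the run's mean over test compounds plus 3 SD, cut at about 23% in these data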;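 also: signal is peak over basal fluorescence ratio across the kinetic read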
# M5 PAM: human M5 muscarinic receptor positive allosteric modulators, primary screen, CHO-K1 cells, Fluo-8 calcium fluorescence; CHO-K1 hM5, ACh EC20 PAM; 0% = ACh EC20, 100% = ACh EC100; activation, % at 3 µM; hit rate 0.3% among 360,000;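 active = activation above the run cutoff, the mean activation of all test compounds plus 3 SD, cut at about 18% in these data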
#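 Replicates: One well per compound, no replicates | System: Human M5 receptor in CHO-K1 cells | Benchmarks: Low control EC20 acetylcholine (0%), high control EC100 acetylcholine (100%) | Probe or stimulus: Acetylcholine, EC20 level | Times: Fluo-8 loading 80 min at 37 °C plus 30 min room temperature | Signal: Intracellular calcium via Fluo-8 fluorescence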
# CHRM5 antagonist: human M5 muscarinic receptor antagonists, primary screen, CHO cells, Fluo-8 calcium fluorescence. Muscarinic acetylcholine receptor M5 (Homo sapiens), P08912. CHO-hM5 cells, ACh EC80. inhibition, % at 3 µM. hit rate 0.59% among 360,000. AID 624040, 2012;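 active = inhibition above a per-plate cutoff, the mean of that plate's test compounds plus 3 SD, cut at about 27% in these data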;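 also: 0% = acetylcholine EC80 with DMSO and 100% = DMSO without agonist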
# CHRM1 agonist: human M1 muscarinic receptor agonists, primary screen, Fluo-8 calcium fluorescence, CHO-K1 cells, HTS; AID 588814, 2011; activation, % at 3 µM; CHO-K1 hM1, agonist mode; 0% DMSO, 100% acetylcholine EC100; hit rate 0.33% among 360,000; Muscarinic acetylcholine receptor M1 (Homo sapiens), P11229;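 active = activation above the run's mean compound activation plus 3 SD, cut at about 16% in these data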;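 also: peak over basal fluorescence ratio within a 140 s kinetic read after compound addition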
# M1 PAM: human M1 muscarinic receptor positive allosteric modulators, primary screen, CHO-K1 cells, Fluo-8 calcium fluorescence, 1536-well; Muscarinic acetylcholine receptor M1 (Homo sapiens), P11229; CHO-K1 hM1, ACh EC20; 0% = ACh EC20, 100% = maximal ACh; activation, % at 3 µM; hit rate 0.088% among 360,000; in the data active = activation above about 19%, passing the limit was not always enough
# * marks the source's active call; other numbers are inactive results; nt = no result shown. This is a sample that favours compounds with a hit; in the whole collection about 2% have one here.
SMILES,M1 antag,CHRM5 agonist,M5 PAM,CHRM5 antagonist,CHRM1 agonist,M1 PAM
O=C(COc1ccccc1Cl)Nc1ccc(N2CCCC2)cc1,-15.1,-5.2,-3.0,8.4,-4.0,7.5
S=C(Nc1cc(Cl)cc(Cl)c1)NC1CCN(Cc2ccccc2)CC1,23.9,11.6,-14.2,28.4*,8.8,-3.6
CCN(CC)CCNC(=O)c1ccc(NC(=O)c2cccc(S(=O)(=O)N3CCc4ccccc43)c2)cc1,100.2*,-8.1,-30.8,83.3*,-7.3,-26.2
CC1CCC(C(C)C)C(OC(=O)Cn2c(-c3ccc(Br)cc3)[n+](C)c3ccccc32)C1 (stereo not given),23.0*,-11.9,-10.5,10.6,-15.8,-29.0
CCCCn1nnnc1C(c1cc2ccccc2o1)N1CCCN(C(=O)OC(C)(C)C)CC1 (stereo not given),nt,-2.1,-7.8,-0.1,nt,nt
COc1ccc(S(=O)(=O)N2CCN(c3ccccc3)CC2)cc1,1.0,-5.4,-11.5,28.4*,-8.1,1.8
COc1ccc(S(=O)(=O)N2CCN(C3CCN(Cc4ccccc4)CC3)CC2)cc1,52.7*,-13.0,-10.3,-2.2,-6.3,-20.0
COc1ccc(C(O)c2nc(-c3cccc(NC(C)=O)c3)cs2)cc1 (stereo not given),-8.7,4.7,-3.6,-3.9,9.5,14.9
O=S(=O)(c1cccc2cccnc12)N1CCCCC1,3.3,-3.2,3.7,3.8,-0.5,-0.5
O=C(Nc1ccc(Cl)c(C(F)(F)F)c1)c1ccncc1,18.3,7.7,-27.2,19.4,-1.2,-9.2
CCc1nc2ccc(C(=O)NCCCn3ccnc3)cn2c1N(C)Cc1ccc(Cl)cc1,-6.1,-1.9,0.7,-2.0,-9.3,-3.4
CN(c1ccccc1)S(=O)(=O)c1cccc(NS(=O)(=O)c2cccc(C(=O)O)c2)c1,-13.8,3.8,22.9*,-8.7,1.3,12.1
Cc1ncccc1C(=O)N1CCCC(c2cc(C(=O)Nc3ccc(C(C)(C)C)cc3)no2)C1 (stereo not given),21.6,4.7,-6.9,10.7,-0.7,-11.3
C#Cc1ccc(NC(=O)C2(C)CCN2C(=O)C2(c3ccccc3)CCCC2)cc1 (stereo not given),0.7,-2.8,-9.3,2.1,-8.7,-13.3
COc1ccc(C(=O)/C=C2/C(=O)Nc3ccccc32)cc1,1.5,11.7,11.2,7.9,-2.4,18.1
CCOC(=O)N1CCN(C(=O)C[C@@H]2C[C@@]3(C(=O)OCC)CCC=C3N(Cc3cccc4ccccc34)C2=O)CC1,nt,-1.4,-10.3,11.1,nt,nt
CCCC(=O)N1CCC1(C)C(=O)Nc1cc(C)ccc1C (stereo not given),-14.0,-1.5,0.9,1.5,-3.8,9.4
CCCCOc1ccccc1C(=O)NNC(=S)NC(=O)c1ccccc1[N+](=O)[O-],-7.1,8.7,-8.0,21.3,19.0*,-2.0
CCN(CC)c1ccc(C2C(C(=O)OC(C)C)C(=O)CC(C)(O)C2C(=O)OC(C)C)cc1 (stereo not given),29.9*,3.2,-16.0,16.2,-0.9,-9.2
CC[C@H](C)[C@H]1CNC(=S)N1CC1CCN(CC2CCC(C)CC2)CC1 (stereo not given in full),9.4,-3.2,-11.5,3.9,-11.0,-14.8
O=C(CN1CCCCC1)Nc1ccccc1-c1ccccc1,100.9*,-7.9,-25.0,45.4*,-12.2,-34.0
CN1CCC(NCCC(c2ccc(F)cc2)c2ccc(Cl)cc2)CC1 (stereo not given),1.7,-0.1,1.6,15.5,-3.9,1.6
CCOc1ccc(CN2CCCC(CO)(Cc3ccc(F)cc3)C2)cc1 (stereo not given),40.0*,-13.2,1.8,-2.2,-7.5,-21.6
Clc1ccc(CN2CCC(c3ccccc3)CC2)cc1,-3.1,-6.4,-8.4,12.7,-8.1,0.6
Cc1nc(-c2ccccc2)sc1C1(C)CC(c2ccc(OC(F)(F)F)cc2)=NO1 (stereo not given),-0.1,1.3,18.1*,-3.7,-2.7,3.4
SMILES,M1 antag,CHRM5 agonist,M5 PAM,CHRM5 antagonist,CHRM1 agonist,M1 PAM
CCOc1ccccc1-c1cnc(NC)cn1,-20.0,-0.5,-1.8,2.1,-2.2,12.3
O=C1NC(=Nc2ccccc2Cl)S/C1=C\c1cc([N+](=O)[O-])ccc1O,2.6,31.5*,-3.2,12.3,8.2,-3.1
CCOC(=O)c1sc(=S)n(-c2ccccc2)c1SC,51.3*,-7.4,-11.4,1.8,-7.3,-25.1
Cc1onc(-c2c(F)cccc2Cl)c1C(N)=S,-11.4,-9.2,1.1,-8.2,-5.7,11.4
O=C(NC1CCN(Cc2ccccc2)C1)c1cc(COc2ccc(F)cc2F)on1 (stereo not given),-5.0,-2.1,-7.1,5.2,-6.2,-1.0
CC1CCN(Cc2ccc(NC(=O)CC3Oc4ccccc4NC3=O)cc2)CC1 (stereo not given),98.7*,-6.0,-24.6,37.3*,-12.2,-32.3
C=CCNC(=S)Nc1ccc(OC(F)F)c(Cl)c1,9.8,2.5,-13.7,28.6*,-2.5,-11.9
COc1ccccc1NS(=O)(=O)c1ccc(C)c(C(=O)N2CCCC2)c1,-17.6,2.2,2.9,2.2,1.7,26.0*
Cc1cc2nnc(SC(C)C)n2c2ccccc12,33.2*,-2.9,7.3,8.5,-1.9,-9.6
COCCNC(=O)CN1C(=O)NC2(CCCc3ccccc32)C1=O (stereo not given),67.1*,-2.8,3.6,5.3,-0.1,3.7
CCOC(=O)CSc1nnc(CNC(=O)c2ccc([N+](=O)[O-])cc2)n1C,-14.5,4.6,21.9*,-6.1,-2.9,16.4
CCOc1ccc2nc(N(CCN(CC)CC)C(=O)c3ccc([N+](=O)[O-])cc3)sc2c1,44.2*,-2.8,1.7,-0.2,-6.7,-6.3
CCCCC(CC)C(=O)N1CCN(C(=O)c2ccco2)CC1 (stereo not given),0.1,-1.0,0.9,3.3,-9.6,0.5
